# Results taken from the RNAGym collection of RNA variant scans (doi:10.1126/science.aae0568).
# Fewer inactive variants are shown than the library holds.
# B1: tRNA (parent)
# chain: GUUCCGUUGGCGUAAUGGUAACGCGUCUCCCUCCUAAGGAGAAGACUGCGGGUUCGAGUCCCGUACGGAACG
# Variants of: B1
# Assay: yeast fitness relative to wild type (ratio to wild type); higher = fitter; tRNA-Arg(CCU), competitive growth, 37 C, YPD
# Procedure, shortened: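 The tRNA-Arg(CCU) gene variants were made by chemical synthesis with a 3% per-site mutation rate at 69 sites and inserted at the native genomic locus of Saccharomyces cerevisiae. After pooling, the strains were competed in YPD at 37°C for 24 hours in six parallel replicates. Gene amplicons from the start population and each end population were read by 100-nucleotide paired-end sequencing, and Darwinian fitness relative to wild type was taken from genotype frequency changes. Genotypes needed ≥ 100 starting reads, and estimates < 0.5 were set to 0.5.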
row,Variant,yeast fitness
1,C5U U13G C30U,0.663
2,C5U U13G C33A A37C,0.555
3,C5U U13G C33A A37C A70G,≤ 0.5
4,C5U U13G C61U,0.726
5,C5U U16A C24U C66G,≤ 0.5
6,C5U U16C,0.972
7,C5U U16C A40G A43G G63C A69G,≤ 0.5
8,C5U U16C U59G,≤ 0.5
9,C5U U16G,0.809
10,C5U U16G A20C A21G C30U,≤ 0.5
11,C5U U16G C34A U53C C60U,≤ 0.5
12,C5U U19A A21G A43C G51C,≤ 0.5
13,C5U U19A C30A A42C U64C,≤ 0.5
14,C5U U19C A21U A37C C61A A65C,≤ 0.5
15,C5U U19C C24A U28A,≤ 0.5
16,C5U U19C C24A U28A C46G C62U A70U,≤ 0.5
17,C5U U19G U53A,0.529
18,C5U U26A,0.915
19,C5U U26A C55G C61A,≤ 0.5
20,C5U U26C A40U,≤ 0.5
21,C5U U26C A69C,0.655
22,C5U U26G,0.969
23,C5U U28A A65U,0.553
24,C5U U28A C30G,≤ 0.5

row,Variant,yeast fitness
1,C5U U28A C34U G41A,≤ 0.5
2,C5U U28A G41A C62U,≤ 0.5
3,C5U U28C A45C,0.672
4,C5U U28C C29U G63C A65U,≤ 0.5
5,C5U U28G C61G,0.58
6,C5U U28G C62U A65G,≤ 0.5
7,C5U U32A A43G,≤ 0.5
8,C5U U32A C66U,0.578
9,C5U U32C,0.892
10,C5U U32C C49U,0.842
11,C5U U32C G39A C60U C61G,0.527
12,C5U U32C U35C C49G,≤ 0.5
13,C5U U35A A45C,0.602
14,C5U U35A G44A,0.558
15,C5U U35C,0.811
16,C5U U35G A45U A57C,≤ 0.5
17,C5U U35G U47A G48A,≤ 0.5
18,C5U U47A G68C,0.534
19,C5U U47C,0.96
20,G6A A14C,0.674
21,G6A A14C A37U,0.689
22,G6A A14G A42G,0.549
23,G6A A14G A45G,0.797
24,G6A A14G C22G U35G A40C A70G,≤ 0.5

row,Variant,yeast fitness
1,G6A A14G C24A A36G A45U,≤ 0.5
2,G6A A14G C66A,≤ 0.5
3,G6A A14G G23A C24G G44A,≤ 0.5
4,G6A A14G U35C A36G A45U,≤ 0.5
5,G6A A14U,0.663
6,G6A A14U A20C U28C C46U G58A,≤ 0.5
7,G6A A14U C22U A37G,≤ 0.5
8,G6A A14U C34A A70G,≤ 0.5
9,G6A A14U C61U,≤ 0.5
10,G6A A14U G52A G63C,≤ 0.5
11,G6A A15C A20U A36U G39A,≤ 0.5
12,G6A A15C A20U A57U,≤ 0.5
13,G6A A15C C27A A43G,0.592
14,G6A A15C G39A A65G,≤ 0.5
15,G6A A15C U16C,≤ 0.5
16,G6A A15C U28A C31G U64A C66U G68C,≤ 0.5
17,G6A A15G C22A,≤ 0.5
18,G6A A15U A69U A70U,≤ 0.5
19,G6A A15U C22A,≤ 0.5
20,G6A A15U G18C G23C A43G C60U,≤ 0.5
21,G6A A20C A36C U47A G48C U54G A65C,≤ 0.5
22,G6A A20C A57C,≤ 0.5
23,G6A A20C C29A G44C,≤ 0.5
24,G6A A20C C31U C33G,≤ 0.5

row,Variant,yeast fitness
1,G6A A20C G39C C60G C61G,≤ 0.5
2,G6A A20C U28A C31A C33U A37C G50A A65U,≤ 0.5
3,G6A A20G A36G C49G C55U,≤ 0.5
4,G6A A20G C30G U35A G50A A65C,0.517
5,G6A A20U C62U A65G,≤ 0.5
6,G6A A20U G52C,≤ 0.5
7,G6A A21C U28A C62U,≤ 0.5
8,G6A A21C U47A G56A,≤ 0.5
9,G6A A21C U47A G68A,≤ 0.5
10,G6A A21G C24G A37U,≤ 0.5
11,G6A A21G C33G A57U C62U,≤ 0.5
12,G6A A21G C55U C66U,≤ 0.5
13,G6A A21U U26G A70C,0.569
14,G6A A36C,0.53
15,G6A A36C A37G G52A,≤ 0.5
16,G6A A36U A45U,≤ 0.5
17,G6A A36U C66U,0.536
18,G6A A36U G41A C60G,≤ 0.5
19,G6A A37G,0.722
20,G6A A37G C60G A70U,≤ 0.5
21,G6A A40U,0.823
22,G6A A43G,0.801
23,G6A A43G A65U,0.604
24,G6A A45C,0.738

row,Variant,yeast fitness
1,G6A A45C G58A,0.519
2,G6A A45G A70U,0.775
3,G6A A45G G67U,0.687
4,G6A A57U G58A A65U,≤ 0.5
5,G6A A69U,0.916
6,G6A C11A A14C U19C U32A A42C U54C C61U G68C,≤ 0.5
7,G6A C11A A15G C49G G51C,≤ 0.5
8,G6A C11A A36G C61U C66U,≤ 0.5
9,G6A C11A A43G G58A A65C C66U,≤ 0.5
10,G6A C11A C49G,≤ 0.5
11,G6A C11A U19A,0.53
12,G6A C11A U26A G52A,≤ 0.5
13,G6A C11A U53C,≤ 0.5
14,G6A C11G,0.738
15,G6A C11G A21G C27G C29U U35G,≤ 0.5
16,G6A C11G A21G C27G C29U U35G A70C,≤ 0.5
17,G6A C11G C22G C49A G51A,≤ 0.5
18,G6A C11U A21C U28A C62U,≤ 0.5
19,G6A C11U A43U C62G C66A A69C,≤ 0.5
20,G6A C22A C29U,≤ 0.5
21,G6A C22G,0.702
22,G6A C22G A40C G41C G68C,≤ 0.5
23,G6A C22G A45C G52C A57U A69C,≤ 0.5
24,G6A C22G A57C C66A,≤ 0.5

row,Variant,yeast fitness
1,G6A C22G C24U U47A A70C,≤ 0.5
2,G6A C22G C33A A36C A43G C55G,≤ 0.5
3,G6A C22G U47A,≤ 0.5
4,G6A C22U C31G,≤ 0.5
5,G6A C22U U53G,0.653
6,G6A C24A G38A G39C,≤ 0.5
7,G6A C24G C31G C34U,≤ 0.5
8,G6A C24G U35A C46U G51C C55U A65C,≤ 0.5
9,G6A C24U,0.733
10,G6A C24U C29G C49A,0.575
11,G6A C24U C31A A43C G58C U64G,≤ 0.5
12,G6A C24U C31A A43C U53C,≤ 0.5
13,G6A C24U C46U,0.764
14,G6A C24U C49A,≤ 0.5
15,G6A C24U C49U C61G C66U A69U,≤ 0.5
16,G6A C24U C66U,0.647
17,G6A C27A A36G A70U,≤ 0.5
18,G6A C27G A57C C66G,≤ 0.5
19,G6A C27U,0.785
20,G6A C27U A45C U59C C62U,≤ 0.5
21,G6A C27U A57U,0.544
22,G6A C29A,0.647
23,G6A C29A C55U,0.514
24,G6A C29G A43U,≤ 0.5

row,Variant,yeast fitness
1,G6A C29G G38C A40G A45C,≤ 0.5
2,G6A C29G U32C,0.548
3,G6A C29U C31U C33G U35C,≤ 0.5
4,G6A C29U G50C U53C A57U C61G,≤ 0.5
5,G6A C30G C55G,≤ 0.5
6,G6A C30G G67C A69G,≤ 0.5
7,G6A C30U A65C A69G A70U,≤ 0.5
8,G6A C30U U35C,≤ 0.5
9,G6A C31G A40U,0.688
10,G6A C31U A36G,≤ 0.5
11,G6A C31U C55U,0.571
12,G6A C31U U32C G67C,0.593
13,G6A C33G C55G C61G,≤ 0.5
14,G6A C34A A40U U59G,≤ 0.5
15,G6A C34A A40U U64A,≤ 0.5
16,G6A C34U,0.65
17,G6A C46G G51A,0.637
18,G6A C49A G63A,≤ 0.5
19,G6A C55U,0.677
20,G6A C60A,0.515
21,G6A C61A C62U A65U A69C,≤ 0.5
22,G6A C62A,0.873
23,G6A C62A A70C,0.636
